Bioassay records from PubChem.
A selection: hits, their analogues and other compounds. The true share with any hit is near 3.1%.
KCNK9 block – human KCNK9 channel inhibition | HEK293 KCNK9, FluxOR thallium flux fluorescence; hits give low values | B-score at 10 µM | 310,000 tested, 1.2% active | AID 488922 | Q9NPC2;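 active = ratio B-score over 3 SD below the library mean, with starting fluorescence within 5 SD of its mean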;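 also: negative B-score means less thallium flux so channel inhibition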
Target sequence (Q9NPC2 whole entry, looked up): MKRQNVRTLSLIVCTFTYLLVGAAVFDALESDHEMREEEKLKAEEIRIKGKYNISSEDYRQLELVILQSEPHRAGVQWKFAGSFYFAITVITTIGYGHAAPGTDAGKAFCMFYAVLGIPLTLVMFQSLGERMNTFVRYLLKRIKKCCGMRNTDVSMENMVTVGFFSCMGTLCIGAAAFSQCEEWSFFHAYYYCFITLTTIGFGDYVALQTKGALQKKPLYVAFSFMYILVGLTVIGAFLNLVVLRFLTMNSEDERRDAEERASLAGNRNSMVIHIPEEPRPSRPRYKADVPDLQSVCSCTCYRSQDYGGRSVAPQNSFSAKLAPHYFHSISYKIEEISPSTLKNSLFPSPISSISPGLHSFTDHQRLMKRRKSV
KCNQ1 pot – human KCNQ1 channel potentiation or activation | P51787 | CHO-K1 KCNQ1, thallium flux FluxOR fluorescence; hits give high values | B-score at 10 µM | 310,000 tested, 0.35% active;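 active = fluorescence ratio B-score, a plate-corrected score, at least three library SD, with initial intensity B-score within 5 SD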
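Test system: CHO-K1 cells stably expressing KCNQ1 / Medium: assay buffer / Also added: depolarizing K+/Tl+ stimulus, K2SO4 and Tl2SO4 each 12.5 mM in 5x stock / Incubation: 90 min dye loading and 20 min compound exposure, both at room temperature / Signal: thallium influx via FluxOR fluorescence, kinetic imaging / Evaluation: B score of baseline-normalized fluorescence ratio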
KCNK3 block – human KCNK3 channel inhibition, primary screen | CHO-KCNK3 thallium flux, FluxOR fluorescence; hits give low values | B-score at 10 µM | O14649 | 340,000 tested, 0.84% active;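 active = B-score under library mean minus 4 SD, starting fluorescence ratio at most library mean plus 5 SD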;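 also: more negative B-score means stronger inhibition of thallium flux through KCNK3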
hERG rescue – hERG (human) protection from proarrhythmic block. Q12809. CHO-hERG, FluxOR thallium flux, dofetilide IC70 present. activation (rescue from dofetilide block), less the hit threshold, % at 10 µM. 310,000 tested, 0.51% active. AID 1511;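 active = activation above the mean of controls blocked by dofetilide plus 5 SD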;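 also: thallium influx through hERG after potassium depolarization seen as dye fluorescence rise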
KCNQ1 inh – blocks the human KCNQ1 potassium channel. B-score at 10 µM. 310,000 tested, 1.3% active. AID 2642. CHO-K1 KCNQ1, FluxOR thallium flux fluorescence; hits give high values;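 active = compounds whose thallium flux B-score, printed positive for inhibition, exceeds three library SD while starting fluorescence stays within three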;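 also: channel opened by potassium depolarization with thallium stimulus after 20 min compound exposure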
* = called active by the depositor; i = inactive; nt = no result given.

SMILES	KCNK9 block	KCNQ1 pot	KCNK3 block	hERG rescue	KCNQ1 inh
CCCCn1c(NC(=O)c2ccccc2)c(C#N)c2nc3ccccc3nc21	nt	nt	i	nt	nt
Cc1ccc(NC(=O)CNCC2CCCCC2)cc1S(=O)(=O)N(C)C	i	i	i	-8	i
CCN1/C(=C/C=C/C=C/c2sc3ccccc3[n+]2CC)Sc2ccccc21	i	i	nt	-42	17*
O=C(c1ccccc1)C1CCN(C(=O)c2c(F)cccc2F)CC1	i	i	i	-7	i
CCCCCc1ccc(OCCCC[n+]2cccc(C)c2)c(CCCCC)c1	-7.5*	i	i	-27	10*
O=c1[nH]c(=O)n(C(c2ccccc2)(c2ccccc2)c2ccccc2)cc1N(CCO)CCO	nt	nt	i	nt	nt
CC[C@@]1(C(=O)OC)N[C@H](CN(C)C(=O)Nc2ccc(OC)cc2)[C@@H]2C(=O)N(Cc3ccccc3)C(=O)[C@@H]21	nt	nt	i	nt	nt
CC(C)/C(=N\NC(=O)Nc1ccccc1)c1ccccc1	i	i	i	-8	i
O=C(NCc1ccco1)c1ccccc1F	i	i	i	-20	i
Cc1ccc2sc(N(CCCN(C)C)C(=O)c3ccc(S(=O)(=O)N(C)C4CCCCC4)cc3)nc2c1C	i	i	i	-24	i
COc1ccc2o/c(=N\O)c(C(=O)Nc3ccc(C)cc3)cc2c1	i	i	i	-11	6*
O=C(COC(=O)c1ccc[nH]c1=O)Nc1cc(S(=O)(=O)N2CCCCCC2)ccc1Cl	nt	nt	i	nt	nt
CCN(Cc1ccccc1)C(=O)c1oc2ccc(C)cc2c1C	i	i	i	5.0*	i
CCOc1ccccc1NC(=O)c1cccc(S(=O)(=O)N(Cc2ccccc2)c2ccccc2OC)c1	-6.9*	i	i	-8	i
CN1CC=C2C(C#N)=C(N)C(C#N)(C#N)[C@H](c3cccc(Cl)c3)C2C1 (stereo partly drawn)	i	i	i	-11	8*
CCOC(=O)c1[nH]ncc1CN1CCCC(C(=O)c2cccc(OC(C)C)c2)C1 (stereo not drawn)	i	i	i	-14	i
Cc1[nH]c2ccccc2c1/C=N/NC(=O)c1cccs1	i	i	i	-14	i
COc1ccc(CCNC(=O)c2ccc3c(c2)N(Cc2ccc(F)cc2)CCS3)c(OC)c1	i	i	i	-9	i
O=C(Nc1ccc2c(c1)OCO2)C1CC(=O)N(c2cccc(Cl)c2)C1 (stereo not drawn)	i	i	i	-5	i
O=C(Cn1c(=O)n(-c2ccccc2)c(=O)c2sccc21)N1CCCC1	i	i	i	-24	6*
O=C(CNc1ccc(Br)cc1)Nc1ccc(S(=O)(=O)N2CCCC2)cc1	nt	nt	i	nt	nt
Cc1ccc(C(=O)C(c2ccccc2)N2Cc3ccccc3C2=N)cc1 (stereo not drawn)	i	i	i	-17	11*
Cc1cccc(NC(=O)CCc2c(C)nc3ncnn3c2C)n1	i	i	i	6.4*	i
CCn1c(=O)c(C(=O)NNS(=O)(=O)c2ccc(Cl)cc2)c(O)c2ccccc21	i	i	i	-14	6*
CC(C)(C)c1cc(-c2n[nH]c(=S)n2-c2ccccc2F)n[nH]1	i	i	i	9.1*	i
SMILES	KCNK9 block	KCNQ1 pot	KCNK3 block	hERG rescue	KCNQ1 inh
CCCCOc1ccc(-c2c(C(=O)Nc3ccccc3)c(C)[nH]c(=S)c2C#N)cc1	i	i	i	-19	i
CCN(C(=O)CN1CCCC(C)C1)c1c(N)n(Cc2ccccc2)c(=O)[nH]c1=O (stereo not drawn)	nt	nt	i	nt	nt
CC(=O)N1CCOc2ccc(S(=O)(=O)N3CCC(C)CC3)cc21	i	i	i	-4	i
O=C(Nc1cc(-c2ccccc2)nn1C1CCCCC1)c1ccc(Cl)cc1	nt	nt	i	nt	nt
OC(CNCCc1ccc(Cl)cc1)COc1cc(Cl)ccc1Cl (stereo not drawn)	i	i	i	-17	9*
COc1ccccc1CN1CCC(n2nccc2NC(=O)CCCc2ccccc2)CC1	i	i	i	-7	i
Cc1c(C(=O)N2CCc3ccccc3C2)oc2ccc(S(=O)(=O)N3CCCCCC3)cc12	-6.8*	i	i	-18	i
CCN(c1cccc(C)c1)S(=O)(=O)c1cnc[nH]1	i	i	i	5.3*	i
